From ChEMBL document CHEMBL5376013, “Design, synthesis and biological evaluation of novel morpholinopyrimidine-5-carbonitrile derivatives as dual PI3K/mTOR inhibitors” (RSC Med Chem, 2024)

What was measured:
Type in all cases: functional
Settings in all cases: read-out: GI
HOP-62 = assay: Antitumor activity against human HOP-62 cells assessed as growth inhibition at 10 uM relative to control
In short: (§1)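 After drug addition, plates were incubated 48 h at 37 °C under 5% CO2. Adherent cells were fixed with cold TCA (10% final, 60 min, 4 °C) and suspension cells with 16% final TCA. Staining used 0.4% SRB in 1% acetic acid, solubilized in 10 mM trizma, read at A515. Percent growth was calculated from time-zero, control and treated absorbances.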

K562 = assay: Antitumor activity against human K562 cells assessed as growth inhibition at 10 uM relative to control; in short: as §1
CAKI-1 = assay: Antitumor activity against human CAKI-1 cells assessed as growth inhibition at 10 uM relative to control; in short: as §1
MCF7 = assay: Antitumor activity against human MCF7 cells assessed as growth inhibition at 10 uM relative to control; in short: as §1
A549 = assay: Antitumor activity against human A549 cells assessed as growth inhibition at 10 uM relative to control; in short: as §1
NCI-H322M = assay: Antitumor activity against human NCI-H322M cells assessed as growth inhibition at 10 uM relative to control; in short: as §1
KM12 = assay: Antitumor activity against human KM12 cells assessed as growth inhibition at 10 uM relative to control; in short: as §1
COLO 205 = assay: Antitumor activity against human COLO 205 cells assessed as growth inhibition at 10 uM relative to control; in short: as §1
HCC 2998 = assay: Antitumor activity against human HCC 2998 cells assessed as growth inhibition at 10 uM relative to control; in short: as §1
NCI-H226 = assay: Antitumor activity against human NCI-H226 cells assessed as growth inhibition at 10 uM relative to control; in short: as §1
SK-MEL-5 = assay: Antitumor activity against human SK-MEL-5 cells assessed as growth inhibition at 10 uM relative to control
In short: (§2)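 Drug exposure 48 h at 37 °C, 5% CO2. Adherent cells fixed with cold TCA (10% final), suspension cells with TCA (16% final). Stained with 0.4% SRB in 1% acetic acid, dissolved in 10 mM Tris, A515. Growth relative to time-zero and untreated control.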

786-0 = assay: Antitumor activity against human 786-0 cells assessed as growth inhibition at 10 uM relative to control; in short: as §1
OVCAR-3 = assay: Antitumor activity against human OVCAR-3 cells assessed as growth inhibition at 10 uM relative to control; in short: as §1
CCRF-CEM = assay: Antitumor activity against human CCRF-CEM cells assessed as growth inhibition at 10 uM relative to control; in short: as §1
NCI-H23 = assay: Antitumor activity against human NCI-H23 cells assessed as growth inhibition at 10 uM relative to control; in short: as §1
NCI-H460 = assay: Antitumor activity against human NCI-H460 cells assessed as growth inhibition at 10 uM relative to control; in short: as §1
Hs-578T = assay: Antitumor activity against human Hs-578T cells assessed as growth inhibition at 10 uM relative to control; in short: as §1
MDA-MB-435 = assay: Antitumor activity against human MDA-MB-435 cells assessed as growth inhibition at 10 uM relative to control; in short: as §1
Malme-3M = assay: Antitumor activity against human Malme-3M cells assessed as growth inhibition at 10 uM relative to control; in short: as §1
OVCAR-8 = assay: Antitumor activity against human OVCAR-8 cells assessed as growth inhibition at 10 uM relative to control; in short: as §1
SF-539 = assay: Antitumor activity against human SF-539 cells assessed as growth inhibition at 10 uM relative to control; in short: as §1
MDA-MB-468 = assay: Antitumor activity against human MDA-MB-468 cells assessed as growth inhibition at 10 uM relative to control; in short: as §1
UO-31 = assay: Antitumor activity against human UO-31 cells assessed as growth inhibition at 10 uM relative to control; in short: as §2
NCI-H522 = assay: Antitumor activity against human NCI-H522 cells assessed as growth inhibition at 10 uM relative to control; in short: as §1
HT-29 = assay: Antitumor activity against human HT-29 cells assessed as growth inhibition at 10 uM relative to control; in short: as §1
EKVX = assay: Antitumor activity against human EKVX cells assessed as growth inhibition at 10 uM relative to control; in short: as §1
OVCAR-5 = assay: Antitumor activity against human OVCAR-5 cells assessed as growth inhibition at 10 uM relative to control; in short: as §1
HCT-116 = assay: Antitumor activity against human HCT-116 cells assessed as growth inhibition at 10 uM relative to control; in short: as §1
BT-549 = assay: Antitumor activity against human BT-549 cells assessed as growth inhibition at 10 uM relative to control; in short: as §1
LOX IMVI = assay: Antitumor activity against human LOX IMVI cells assessed as growth inhibition at 10 uM relative to control; in short: as §1
SR = assay: Antitumor activity against human SR cells assessed as growth inhibition at 10 uM relative to control; in short: as §2
SK-MEL-28 = assay: Antitumor activity against human SK-MEL-28 cells assessed as growth inhibition at 10 uM relative to control; in short: as §2
U-251 = assay: Antitumor activity against human U-251 cells assessed as growth inhibition at 10 uM relative to control; in short: as §2
IGROV-1 = assay: Antitumor activity against human IGROV-1 cells assessed as growth inhibition at 10 uM relative to control; in short: as §1
T47D = assay: Antitumor activity against human T47D cells assessed as growth inhibition at 10 uM relative to control; in short: as §2
SW-620 = assay: Antitumor activity against human SW-620 cells assessed as growth inhibition at 10 uM relative to control; in short: as §2
SNB-19 = assay: Antitumor activity against human SNB-19 cells assessed as growth inhibition at 10 uM relative to control; in short: as §2
MDA-MB-231 = assay: Antitumor activity against human MDA-MB-231 cells assessed as growth inhibition at 10 uM relative to control; in short: as §1
SNB-75 = assay: Antitumor activity against human SNB-75 cells assessed as growth inhibition at 10 uM relative to control; in short: as §2
SN12C = assay: Antitumor activity against human SN12C cells assessed as growth inhibition at 10 uM relative to control; in short: as §2
HCT-15 = assay: Antitumor activity against human HCT-15 cells assessed as growth inhibition at 10 uM relative to control; in short: as §1
MOLT-4 = assay: Antitumor activity against human MOLT-4 cells assessed as growth inhibition at 10 uM relative to control; in short: as §1
RPMI-8226 = assay: Antitumor activity against human RPMI-8226 cells assessed as growth inhibition at 10 uM relative to control; in short: as §1
HL-60 = assay: Antitumor activity against human HL-60 cells assessed as growth inhibition at 10 uM relative to control; in short: as §1
RXF 393 = assay: Antitumor activity against human RXF 393 cells assessed as growth inhibition at 10 uM relative to control; in short: as §1
SK-MEL-2 = assay: Antitumor activity against human SK-MEL-2 cells assessed as growth inhibition at 10 uM relative to control; in short: as §1

For `N#Cc1c(-c2ccc(Cl)cc2)nc(N/N=C/c2cccc(Cl)c2)nc1N1CCOCC1`, the inhibition of growth at 10 µM (HOP-62) was < 1%, the inhibition of growth at 10 µM (K562) was 64.9% and the inhibition of growth at 10 µM (CAKI-1) was 20.8%. The inhibition of growth at 10 µM (MCF7) was < 14.1%, the inhibition of growth at 10 µM (A549) was 18.1% and the inhibition of growth at 10 µM (NCI-H322M) was 11.2%. The inhibition of growth at 10 µM (KM12) was < 1%, the inhibition of growth at 10 µM (COLO 205) was 39% and the inhibition of growth at 10 µM (HCC 2998) was < 1%. For the same compound, the inhibition of growth at 10 µM (NCI-H226) was 10.7%, the inhibition of growth at 10 µM (SK-MEL-5) was < 1% and the inhibition of growth at 10 µM (786-0) was 29.9%. For the same compound, the inhibition of growth at 10 µM (OVCAR-3) was 12.6%, the inhibition of growth at 10 µM (CCRF-CEM) was 27.5% and the inhibition of growth at 10 µM (NCI-H23) was < 1%. For the same compound, the inhibition of growth at 10 µM (NCI-H460) was < 1%, the inhibition of growth at 10 µM (Hs-578T) was < 1% and the inhibition of growth at 10 µM (MDA-MB-435) was < 1%. The inhibition of growth at 10 µM (Malme-3M) was < 1%, the inhibition of growth at 10 µM (OVCAR-8) was < 1% and the inhibition of growth at 10 µM (SF-539) was 20.9%. The inhibition of growth at 10 µM (MDA-MB-468) was 14.9%, the inhibition of growth at 10 µM (UO-31) was 46.5% and the inhibition of growth at 10 µM (NCI-H522) was < 1%. For the same compound, the inhibition of growth at 10 µM (HT-29) was 59.6%, the inhibition of growth at 10 µM (EKVX) was 22.3% and the inhibition of growth at 10 µM (OVCAR-5) was < 1%. For the same compound, the inhibition of growth at 10 µM (HCT-116) was 29.2%, the inhibition of growth at 10 µM (BT-549) was < 1% and the inhibition of growth at 10 µM (LOX IMVI) was 14.5%. For the same compound, the inhibition of growth at 10 µM (SR) was 91.3%, the inhibition of growth at 10 µM (SK-MEL-28) was < 1% and the inhibition of growth at 10 µM (U-251) was < 1%. For the same compound, the inhibition of growth at 10 µM (IGROV-1) was 24.8%, the inhibition of growth at 10 µM (T47D) was 23.4% and the inhibition of growth at 10 µM (SW-620) was 46.7%. The inhibition of growth at 10 µM (SNB-19) was < 1%, the inhibition of growth at 10 µM (MDA-MB-231) was < 1% and the inhibition of growth at 10 µM (SNB-75) was 19.9%. The inhibition of growth at 10 µM (SN12C) was < 1%, the inhibition of growth at 10 µM (HCT-15) was 64.6% and the inhibition of growth at 10 µM (MOLT-4) was 46.7%. The inhibition of growth at 10 µM (RPMI-8226) was 35%, the inhibition of growth at 10 µM (HL-60) was 28.5% and the inhibition of growth at 10 µM (RXF 393) was < 1%. The inhibition of growth at 10 µM (SK-MEL-2) was < 1%.

`CSc1nc(O)c(C#N)c(-c2ccc(Cl)cc2)n1` was tested, and the inhibition of growth at 10 µM (HOP-62) was < 1%, the inhibition of growth at 10 µM (K562) was < 1% and the inhibition of growth at 10 µM (CAKI-1) was < 1%. For the same compound, the inhibition of growth at 10 µM (MCF7) was 11%, the inhibition of growth at 10 µM (A549) was < 1% and the inhibition of growth at 10 µM (NCI-H322M) was < 1%. The inhibition of growth at 10 µM (KM12) was < 1%, the inhibition of growth at 10 µM (COLO 205) was < 1% and the inhibition of growth at 10 µM (HCC 2998) was < 1%. For the same compound, the inhibition of growth at 10 µM (NCI-H226) was < 1%, the inhibition of growth at 10 µM (SK-MEL-5) was < 1% and the inhibition of growth at 10 µM (786-0) was < 1%. For the same compound, the inhibition of growth at 10 µM (OVCAR-3) was < 1%, the inhibition of growth at 10 µM (CCRF-CEM) was < 1% and the inhibition of growth at 10 µM (NCI-H23) was < 1%. The inhibition of growth at 10 µM (NCI-H460) was < 1%, the inhibition of growth at 10 µM (Hs-578T) was < 1% and the inhibition of growth at 10 µM (MDA-MB-435) was < 1%. The inhibition of growth at 10 µM (Malme-3M) was < 1%, the inhibition of growth at 10 µM (OVCAR-8) was < 1% and the inhibition of growth at 10 µM (SF-539) was < 1%. The inhibition of growth at 10 µM (MDA-MB-468) was < 1%, the inhibition of growth at 10 µM (UO-31) was < 1% and the inhibition of growth at 10 µM (NCI-H522) was < 1%. The inhibition of growth at 10 µM (HT-29) was < 1%, the inhibition of growth at 10 µM (EKVX) was < 1% and the inhibition of growth at 10 µM (OVCAR-5) was < 1%. For the same compound, the inhibition of growth at 10 µM (HCT-116) was < 1%, the inhibition of growth at 10 µM (BT-549) was < 1% and the inhibition of growth at 10 µM (LOX IMVI) was < 1%. The inhibition of growth at 10 µM (SR) was < 1%, the inhibition of growth at 10 µM (SK-MEL-28) was < 1% and the inhibition of growth at 10 µM (U-251) was < 1%. The inhibition of growth at 10 µM (IGROV-1) was < 1%, the inhibition of growth at 10 µM (T47D) was < 1% and the inhibition of growth at 10 µM (SW-620) was < 1%. The inhibition of growth at 10 µM (SNB-19) was < 1%, the inhibition of growth at 10 µM (MDA-MB-231) was < 1% and the inhibition of growth at 10 µM (SNB-75) was 11.3%. For the same compound, the inhibition of growth at 10 µM (SN12C) was < 1%, the inhibition of growth at 10 µM (HCT-15) was < 1% and the inhibition of growth at 10 µM (MOLT-4) was < 1%. For the same compound, the inhibition of growth at 10 µM (RPMI-8226) was < 1%, the inhibition of growth at 10 µM (HL-60) was < 1% and the inhibition of growth at 10 µM (RXF 393) was < 1%. For the same compound, the inhibition of growth at 10 µM (SK-MEL-2) was < 1%.
